In PMC4241044 (Journal of Clinical Pharmacology, 2014):
Read-outs that look alike come from different tables or passages of the source. Marks after values point to notes of the source that are not given here. Values belong to the compound of their own block, whether it stands above or below them.

What was measured:
[1] = Rivaroxaban urine pharmacokinetics; assay type: in vivo, human; conditions: arithmetic mean (SD); for CL renal: human, urine and plasma, oral, CLR, renal clearance
[2] = assay type: in vivo, human; conditions: for AUC(0-inf) / Cmax / Vd/F / Tmax / half-life: human, plasma, oral; for Tmax: median (minimum–maximum); for half-life: t½; for increase in AUC∞ / increase in Cmax: compared with normal renal function; for DNAUC∞ (dose-normalized AUC∞) / DNCmax (dose-normalized Cmax): dose-normalized to 10 mg
[3] = steady-state erythromycin; previous Phase I drug–drug interaction study; cited from earlier work
[4] = previous study, cited from earlier work
Factor Xa activity = Factor Xa activity (Homo sapiens, UniProt P00742); assay: Factor Xa inhibition in plasma; assay type: in vivo
Factor Xa activity, sequence (P00742 235-488 limits assumed): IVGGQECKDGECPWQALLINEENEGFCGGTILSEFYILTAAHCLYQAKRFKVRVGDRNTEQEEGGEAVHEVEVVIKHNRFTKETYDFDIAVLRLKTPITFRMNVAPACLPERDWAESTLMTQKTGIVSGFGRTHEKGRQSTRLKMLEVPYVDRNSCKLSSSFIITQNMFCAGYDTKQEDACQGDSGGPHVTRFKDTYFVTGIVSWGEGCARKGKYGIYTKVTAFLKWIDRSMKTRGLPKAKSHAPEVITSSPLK
Factor Xa activity, sequence (P00742 41-179 partner limits assumed): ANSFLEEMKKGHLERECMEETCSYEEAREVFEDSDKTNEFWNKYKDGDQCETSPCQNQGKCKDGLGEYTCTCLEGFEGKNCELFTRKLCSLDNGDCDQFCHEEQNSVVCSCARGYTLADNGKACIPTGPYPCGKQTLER

[5] = 2.5–10 mg dose range under fasting conditions and 10–20 mg dose range under fed conditions; ref previous Phase I studies; cited from earlier work
Safety and tolerability = assay type: in vivo, human
How it was run: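 Monitoring was continuous and covered bleeding events and other treatment-emergent adverse events, with severity and relation to study drugs. Vital signs, ECG, haematology, clinical chemistry, PT/aPTT and urinalysis were checked, plus regular physical examinations. Subjects were grouped by Cockcroft–Gault CLCR. […] Analysis included all subjects receiving ≥1 study-drug dose.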

prothrombin time (PT) = assay: Prothrombin time prolongation in plasma; assay type: in vivo, human
How it was run: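 Subjects were grouped by mean of two Cockcroft–Gault CLCR estimates: ≥80 (normal), 50–79 (mild) and 30–49 mL/min (moderate). […] PT blood was drawn at −1 h (baseline) and 0.5–48 h post-dose. […] Log-transformed geometric mean ratios with 90% CI; completers only.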

[6] = cited from earlier work
[7] = Erythromycin trough plasma concentrations, attainment of steady state; assay type: in vivo, human; conditions: erythromycin 500 mg tid, visual inspection
How it was run: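 Erythromycin 500 mg tid was given for 6 days in treatment periods 2 and 3. Trough plasma was sampled before the morning erythromycin dose on days 2–6 and on the morning of day 7, then stored frozen. Assay was LC/MS/MS after methanol protein precipitation, on a reverse-phase column at 40 °C. Steady state was judged visually from concentration–time plots.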

[8] = rivaroxaban 5 mg + erythromycin 500 mg tid, mild renal impairment
[9] = rivaroxaban 5 mg + erythromycin 500 mg tid, moderate renal impairment
[10] = rivaroxaban 10 mg + erythromycin 500 mg tid, mild renal impairment
[11] = rivaroxaban 10 mg + erythromycin 500 mg tid, moderate renal impairment
[12] = rivaroxaban 10 mg + erythromycin 500 mg tid, normal renal function
[13] = Mild RI, rivaroxaban 10 mg + erythromycin 500 mg tid
[14] = Moderate RI, rivaroxaban 10 mg + erythromycin 500 mg tid
[15] = 10 mg, geometric mean, Normal RF, rivaroxaban 10 mg
[16] = 10 mg, rivaroxaban 10 mg, mild renal impairment, arithmetic mean (SD)
[17] = rivaroxaban 5 mg + erythromycin 500 mg tid, mild renal impairment, arithmetic mean (SD)
[18] = rivaroxaban 5 mg + erythromycin 500 mg tid, moderate renal impairment, arithmetic mean (SD)
[19] = rivaroxaban 10 mg + erythromycin 500 mg tid, normal renal function, arithmetic mean (SD)
[20] = rivaroxaban 10 mg + erythromycin 500 mg tid, moderate renal impairment, arithmetic mean (SD)
[21] = mild renal impairment, rivaroxaban 10 mg with steady-state erythromycin, rivaroxaban 10 mg alone
[22] = mild renal impairment, rivaroxaban 10 mg
[23] = moderate renal impairment, rivaroxaban 10 mg with steady-state erythromycin, rivaroxaban 10 mg alone
[24] = moderate renal impairment, rivaroxaban 10 mg
[25] = mild renal impairment vs normal renal function, rivaroxaban 10 mg
[26] = moderate renal impairment vs normal renal function, rivaroxaban 10 mg
[27] = normal renal function, rivaroxaban 10 mg + erythromycin vs rivaroxaban alone

CL renal [1, 8]: 15.9 mL/min
CL renal [1, 9]: 9.25 mL/min
CL renal [1, 10]: 19.2 mL/min
CL renal [1, 11]: 13.3 mL/min
CL renal [1, 12]: 34.3 mL/min
AUC∞, geometric mean [2, 13]: 3,078.7 ng · h/mL
Cmax, geometric mean [2, 13]: 277.2 ng/mL
Cmax, geometric mean [2, 14]: 292.42 ng/mL
AUC∞, geometric mean ([2]; Moderate RI, rivaroxaban 10 mg + erythromycin 500 mg tid, n = 7): 3,475.5 ^a ng · h/mL
Cmax, geometric mean ([2]; Normal RF, rivaroxaban 10 mg): 178.17 ng/mL
AUC(0-inf) ([2]; 10 mg, geometric mean, Mild RI, rivaroxaban 10 mg): 2000 ng·h/mL
AUC(0-inf) ([2]; 10 mg, geometric mean, Moderate RI, rivaroxaban 10 mg): 2040 ng·h/mL
AUC(0-inf) [2, 15]: 1750 ng·h/mL
AUC(0-inf) [2, 16]: 2020 ng·h/mL
Cmax [2, 15]: 178 ng/mL
Vd/F [2, 16]: 77.3 L
Tmax ([2]; 10 mg, rivaroxaban 10 mg, mild renal impairment): 3 h
Tmax ([2]; 10 mg, rivaroxaban 10 mg, moderate renal impairment): 3 h
half-life [2, 16]: 9.9 h
AUC(0-inf) [2, 17]: 1970 ng·h/mL
AUC(0-inf) [2, 18]: 1980 ng·h/mL
AUC(0-inf) [2, 19]: 2470 ng·h/mL
Cmax [2, 20]: 323 ng/mL
Cmax [2, 19]: 256 ng/mL
Vd/F [2, 17]: 37.5 L
Vd/F ([2]; rivaroxaban 10 mg + erythromycin 500 mg tid, mild renal impairment, arithmetic mean (SD)): 46 L
Vd/F [2, 20]: 40.9 L
Vd/F [2, 19]: 44.2 L
Tmax [2, 8]: 3 h
Tmax [2, 11]: 3 h
half-life [2, 18]: 10 h
increase in AUC∞ [2, 21]: approximately 76%
increase in Cmax [2, 21]: ~56%
increase in AUC∞ [2, 22]: approximately 15%
increase in Cmax [2, 22]: ~23%
increase in AUC∞ [2, 23]: ~99%
increase in Cmax [2, 23]: ~64%
increase in AUC∞ [2, 24]: approximately 17%
increase in Cmax [2, 24]: ~36%
DNAUC∞ (dose-normalized AUC∞) [2, 17]: 3,935 (1,671) ng · h/mL
DNCmax (dose-normalized Cmax) [2, 17]: 358 (109) ng/mL
DNAUC∞ (dose-normalized AUC∞) [2, 18]: 3,961 (1,020) ng · h/mL
DNCmax (dose-normalized Cmax) [2, 18]: 329 (104) ng/mL
Factor Xa inhibition AUC0–48h, geometric mean (Factor Xa activity; [14]): 842.3
Factor Xa inhibition Emax, geometric mean (Factor Xa activity; [14]): 53.61
Factor Xa inhibition AUC0–48h, geometric mean (Factor Xa activity; Normal RF, rivaroxaban 10 mg): 593.43
Factor Xa inhibition Emax, geometric mean (Factor Xa activity; Normal RF, rivaroxaban 10 mg): 39.38
increase in Factor Xa inhibition AUC0–48h (Factor Xa activity; [25]): approximately 16%
increase in Factor Xa inhibition Emax (Factor Xa activity; [25]): ~17%
increase in Factor Xa inhibition AUC0–48h (Factor Xa activity; [26]): approximately 3%
increase in Factor Xa inhibition Emax (Factor Xa activity; [26]): ~17%
Factor Xa inhibition AUC0–48h lower by (Factor Xa activity; [27]): approximately 8%
increase in Factor Xa inhibition Emax (Factor Xa activity; [27]): approximately 18%
Compound: O=C(NC[C@H]1CN(c2ccc(N3CCOCC3=O)cc2)C(=O)O1)c1ccc(Cl)s1 [Rivaroxaban, rivaroxaban]
Ae, cumulative amount excreted into the urine over 48 hours [1, 8]: 1.56 (0.692) mg
Ae, cumulative amount excreted into the urine over 48 hours [1, 9]: 1.04 (0.531) mg
Ae, cumulative amount excreted into the urine over 48 hours [1, 10]: 3.29 (0.893) mg
Ae, cumulative amount excreted into the urine over 48 hours [1, 11]: 2.74 (1.10) mg
Ae, cumulative amount excreted into the urine over 48 hours [1, 12]: 4.80 (0.851) mg
Ae, cumulative amount excreted into the urine over 48 hours ([1]; rivaroxaban 10 mg, mild renal impairment): 2.49 (0.697) ^a mg
Ae, cumulative amount excreted into the urine over 48 hours ([1]; rivaroxaban 10 mg, moderate renal impairment): 1.30 (0.654) mg
Ae, cumulative amount excreted into the urine over 48 hours ([1]; rivaroxaban 10 mg, normal renal function): 3.51 (0.773) mg
increase in AUC∞ [3]: approximately 34%
increase in Cmax [3]: approximately 34%
increase in AUC∞ ([4]; mild renal impairment vs normal renal function): approximately 44%
increase in AUC∞ ([4]; moderate renal impairment vs normal renal function): ~52%
dose proportionality (based on AUC) [5]: dose-proportional
subjects reporting bleeding events (Safety and tolerability; 1 NRF, 3 moderate RI, all mild in intensity, of 29 enrolled): Four
tolerability (Safety and tolerability; single dose 5 mg or 10 mg, regardless of renal function and erythromycin co-administration): well tolerated
Prothrombin time AUC0–48h, geometric mean (prothrombin time (PT); [13]): 118.7
Prothrombin time Emax, geometric mean (prothrombin time (PT); [13]): 9.85
Prothrombin time AUC0–48h, geometric mean (prothrombin time (PT); [14]): 115.1
Prothrombin time Emax, geometric mean (prothrombin time (PT); [14]): 10.02
Prothrombin time AUC0–48h, geometric mean (prothrombin time (PT); Normal RF, rivaroxaban 10 mg): 67.82
Prothrombin time Emax, geometric mean (prothrombin time (PT); Normal RF, rivaroxaban 10 mg): 8.24
increase in PT Emax (prothrombin time (PT); [25]): ~5%
change in PT AUC0–48h (prothrombin time (PT); [26]): did not seem to change significantly
change in PT Emax (prothrombin time (PT); [26]): did not seem to change significantly
increase in PT AUC0–48h (prothrombin time (PT); [27]): approximately 22%
increase in PT Emax (prothrombin time (PT); [27]): ~10%
dose metabolized via CYP2J2 [6]: 14%
dose metabolized via CYP3A4/3A5 [6]: approximately 18%
dose metabolized via CYP-independent hydrolysis [6]: 14%
drug excreted unchanged by the kidneys [6]: approximately 36%
fraction of the absorbed dose hepatically metabolized ([6]; via CYP3A4/3A5, CYP2J2 and CYP-independent mechanisms): approximately two-thirds
fraction of the absorbed dose eliminated as unchanged drug in the urine ([6]; via P-gp-mediated and ABCG2-mediated secretion): third

attainment of steady-state plasma concentrations [7]: obtained by the morning of day 5
Compound: CC[C@H]1OC(=O)[C@H](C)[C@@H](O[C@H]2C[C@@](C)(OC)[C@@H](O)[C@H](C)O2)[C@H](C)[C@@H](O[C@@H]2O[C@H](C)C[C@H](N(C)C)[C@H]2O)[C@](C)(O)C[C@@H](C)C(=O)[C@H](C)[C@@H](O)[C@]1(C)O [erythromycin]
